Reference: ChEMBL document CHEMBL4732237, “Discovery of 4-alkoxy-2-aryl-6,7-dimethoxyquinolines as a new class of topoisomerase I inhibitors endowed with potent in vitro anticancer activity” (2021)

How the values were obtained:
Type in all cases: functional
[1] = test system: NCI-H460; experiment: Growth inhibition of human NCI-H460 cells incubated for 48 hrs by sulforhodamine B assay
Method in brief: (§1)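 NCI five-dose screen (0.01–100 µM; five concentrations plus control). Cells grown in RPMI 1640/5% FBS/2 mM L-glutamine and preincubated 24 h, with time-zero plates TCA-fixed. Drug exposure 48 h at 37 °C, followed by SRB protein staining and reading at 515 nm. GI50 is the concentration at [(Ti-Tz)/(C-Tz)]×100 = 50.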

[2] = test system: Hs-578T; experiment: Growth inhibition of human HS-578T cells incubated for 48 hrs by sulforhodamine B assay
Method in brief: (§2)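 NCI five-dose screen covering 0.01–100 µM, prepared as 10-fold or ½-log dilutions from DMSO stock. Cells in RPMI 1640 with 5% FBS were exposed for 48 h at 37 °C after 24 h preincubation. Adherent cells were fixed with TCA (final 10%) and suspension cells were settled before fixing. Stain was SRB, read at 515 nm. GI50 = 50% reduction in net protein increase versus control, with Tz taken at drug addition.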

[3] = test system: KM12; experiment: Growth inhibition of human KM12 cells incubated for 48 hrs by sulforhodamine B assay; method in brief: as §2
[4] = test system: SK-MEL-5; experiment: Growth inhibition of human SK-MEL-5 cells incubated for 48 hrs by sulforhodamine B assay; method in brief: as §1
[5] = test system: HCT-15; experiment: Growth inhibition of human HCT-15 cells incubated for 48 hrs by sulforhodamine B assay; method in brief: as §2
[6] = test system: RXF 393; experiment: Growth inhibition of human RXF 393 cells incubated for 48 hrs by sulforhodamine B assay; method in brief: as §1
[7] = test system: HCC 2998; experiment: Growth inhibition of human HCC 2998 cells incubated for 48 hrs by sulforhodamine B assay; method in brief: as §2
[8] = test system: HL-60(TB); experiment: Growth inhibition of human HL-60(TB) cells incubated for 48 hrs by sulforhodamine B assay
Method in brief: (§3)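 NCI-60 five-dose screen. Cells in RPMI 1640 with 5% FBS and 2 mM L-glutamine were plated at 5000–40,000 cells/well and preincubated 24 h at 37 °C, 5% CO2. Drugs in DMSO were given at five serial 10-fold or ½-log dilutions for 48 h. Adherent cells fixed with 10% TCA (final); suspension cells fixed after settling. SRB stained; A515. GI50 from [(Ti-Tz)/(C-Tz)]x100 = 50.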

[9] = Growth inhibition of human leukemia cell line incubated for 48 hrs by sulforhodamine B assay; conditions: leukaemia cell line; method in brief: as §3
[10] = test system: Melanoma cell line; experiment: Growth inhibition of human Melanoma cell line incubated for 48 hrs by sulforhodamine B assay; method in brief: as §3
[11] = Growth inhibition of human Prostate tumor cell line incubated for 48 hrs by sulforhodamine B assay; method in brief: as §3
[12] = Growth inhibition of human Renal cancer cell line incubated for 48 hrs by sulforhodamine B assay; method in brief: as §3
[13] = Growth inhibition of human Breast cancer cell line incubated for 48 hrs by sulforhodamine B assay; method in brief: as §3
[14] = Growth inhibition of human Non-small cell lung cancer cell line incubated for 48 hrs by sulforhodamine B assay; method in brief: as §3
[15] = test system: Ovarian cancer cell line; experiment: Growth inhibition of human Ovarian cancer cell line incubated for 48 hrs by sulforhodamine B assay; method in brief: as §3
[16] = test system: CNS carcinoma cell; experiment: Growth inhibition of human CNS carcinoma cell incubated for 48 hrs by sulforhodamine B assay; method in brief: as §3
[17] = test system: Colon cancer cell line; experiment: Growth inhibition of human colon cancer cell line incubated for 48 hrs by sulforhodamine B assay; method in brief: as §3

SMILES	GI50 [1] [µM]	GI50 [2] [µM]	GI50 [3] [µM]	GI50 [4] [µM]	GI50 [5] [µM]	GI50 [6] [µM]	GI50 [7] [µM]	GI50 [8] [µM]	LC50 [9] [µM]	TGI [9] [µM]	LC50 (50% lethal concentration) [10] [µM]	TGI [10] [µM]	LC50 (concentration killing 50% of cells) [11] [µM]	TGI [11] [µM]	LC50 (concentration giving 50% net cell kill) [12] [µM]	TGI [12] [µM]	LC50 [13] [µM]	TGI [13] [µM]	LC50 (concentration killing 50% of cells) [14] [µM]	TGI [14] [µM]	further results
COc1cc2nc(-c3ccc(Cl)cc3)cc(OCCCN3CCCCC3)c2cc1OC	0.842	2.11	3.07	1.1	0.604	1.08	2.34	–	–	–	–	–	–	–	–	–	–	–	–	–	–
COc1cc2nc(-c3ccc(Cl)cc3)cc(OCCCN3CCOCC3)c2cc1OC	0.958	2.4	3.87	0.832	0.754	1.12	1.97	–	–	–	–	–	–	–	–	–	–	–	–	–	–
COc1cc2nc(-c3ccc(Cl)cc3)cc(OCCCN3CCC(O)CC3)c2cc1OC	0.955	1.91	3.13	1.27	0.763	1.22	1.95	4.27	–	–	–	–	–	–	–	–	–	–	–	–	–
COc1cc2nc(-c3ccc(C(F)(F)F)cc3)cc(OCCCN3CCCC3)c2cc1OC	0.528	1.74	1.34	0.247	0.416	1.13	1.45	1.84	81.6	6.17	23.7	4.08	89.5	16.8	40.1	10.2	40.8	6.8	57.9	12.7	TGI [4]: 0.645 µM; LC50 [15]: 81 µM; TGI [15]: 28.1 µM; LC50 [16]: 44.9 µM; TGI [16]: 11.7 µM; LC50 [17]: 50.4 µM; TGI [17]: 8.07 µM
COc1cc2nc(-c3ccc(Cl)cc3)cc(OCCCN3CCCC3)c2cc1OC	0.823	1.89	2.46	0.961	0.567	1.17	1.86	2.72	32	4.99	14.6	4.26	39.6	12.1	28.9	7.66	29.6	5.8	39.7	10.4	LC50 [15]: 55.1 µM; TGI [15]: 14.8 µM; LC50 [16]: 33.5 µM; TGI [16]: 10.1 µM; LC50 [17]: 39.1 µM; TGI [17]: 8.31 µM
COc1cc2nc(-c3ccc(C(F)(F)F)cc3)cc(OCCCN3CCCCC3)c2cc1OC	0.595	2.15	2.92	0.325	0.399	1.09	1.28	2.91	74.8	10.3	19.9	4.14	42.2	13.8	35	11	43	9.29	50.6	13.8	TGI [4]: 1.2 µM; LC50 [15]: 65.5 µM; TGI [15]: 19.7 µM; LC50 [16]: 38.8 µM; TGI [16]: 11.9 µM; LC50 [17]: 40.8 µM; TGI [17]: 10.3 µM
COc1cc2nc(-c3ccc(C(F)(F)F)cc3)cc(OCCCN3CCOCC3)c2cc1OC	0.639	2.25	3.42	0.288	0.52	0.706	1.41	9.58	–	–	–	–	–	–	–	–	–	–	–	–	–
COc1cc2nc(-c3ccc(C(F)(F)F)cc3)cc(OCCCN3CCC(O)CC3)c2cc1OC	0.835	3.75	6.87	1.43	0.667	1.34	4.07	13.9	–	–	–	–	–	–	–	–	–	–	–	–	–
